# From ChEMBL document CHEMBL2177074, “Variation of the net charge, lipophilicity, and side chain flexibility in Dmt(1)-DALDA: Effect on Opioid Activity and Biodistribution” (J Med Chem, 2012)
# Activity calls are given as the source filed them. Non-standard residues stand in square brackets, D forms with d. Residues, ends and D or L forms follow the SMILES beside them. Dmt = Cc1cc(O)cc(C)c1C[C@H](N)C(=O)O; dCit = NC(=O)NCCC[C@@H](N)C(=O)O; NMeNle = CCCC[C@H](NC)C(=O)O; Nle = CCCC[C@H](N)C(=O)O
# Legend:
# Mus musculus [1] = test: Antinociceptive activity in sc dosed CD1 mouse assessed as thermal-stimulus induced tail flick latency after 6 to 7 hrs; assay type: functional, organism-based
# Procedure, shortened: (§1)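 Male CD-1 mice (25–35 g) dosed s.c. at 10 µl/g. Radiant-heat tail-flick latency measured with a 10 s cut-off and expressed as %MPE. At least three doses, 5–6 mice per dose.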
# Mus musculus [2] = test: Antinociceptive activity in CD1 mouse assessed as AUC of thermal-stimulus induced tail flick latency assessed per min at 1 umol/kg, ip up to 120 mins; assay type: functional
# Mus musculus [3] = test: Antinociceptive activity in sc dosed CD1 mouse assessed as thermal-stimulus induced tail flick latency after 1 hr; assay type: functional; procedure, shortened: as §1
# Mus musculus [4] = test: Antinociceptive activity in sc dosed CD1 mouse assessed as thermal-stimulus induced tail flick latency after 1 hr relative to morphine; assay type: functional; procedure, shortened: as §1
# Mus musculus [5] = test: Antinociceptive activity in CD1 mouse assessed as thermal-stimulus induced tail flick latency at 1 umol/kg, ip up to 120 mins; assay type: functional, organism-based
# Mu-type opioid receptor [6] = target: Mu-type opioid receptor (Cavia porcellus, UniProt P97266); test: (§2) Agonist activity at mu opioid receptor in guinea pig ileum; assay type: functional, tissue-based
# Sequence of Mu-type opioid receptor (Cavia porcellus, UniProt P97266) (P97266 whole entry): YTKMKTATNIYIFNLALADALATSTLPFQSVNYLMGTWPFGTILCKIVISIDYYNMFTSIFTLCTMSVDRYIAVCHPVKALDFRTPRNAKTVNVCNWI
# Procedure, shortened: (§3)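 Isolated tissue bioassays: mouse vas deferens and guinea pig ileum preparations. A [Leu5]enkephalin dose-response curve was run as standard on each preparation, and test IC50 values were normalized against it.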
# [7] = target: Kappa-type opioid receptor (Cavia porcellus, UniProt P41144); test: Displacement of [3H]U69,593 from kappa opioid receptor in guinea pig ileum membranes after 2 hrs; assay type: cell membranes, Membrane
# Sequence of Kappa-type opioid receptor (P41144 whole entry): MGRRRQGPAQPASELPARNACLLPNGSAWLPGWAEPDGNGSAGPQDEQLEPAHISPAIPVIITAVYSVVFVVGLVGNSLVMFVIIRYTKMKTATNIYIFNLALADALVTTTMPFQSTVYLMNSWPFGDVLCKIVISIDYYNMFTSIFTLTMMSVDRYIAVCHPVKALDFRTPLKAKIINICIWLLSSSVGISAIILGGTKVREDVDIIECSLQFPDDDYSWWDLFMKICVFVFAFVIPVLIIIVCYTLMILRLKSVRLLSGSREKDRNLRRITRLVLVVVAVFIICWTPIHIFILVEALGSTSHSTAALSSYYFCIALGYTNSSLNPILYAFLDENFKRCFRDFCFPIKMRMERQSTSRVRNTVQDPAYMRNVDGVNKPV
# [8] = target: Delta-type opioid receptor (Mus musculus, UniProt P32300); test: (§4) Agonist activity at delta opioid receptor in mouse vas deferens; assay type: functional, tissue-based; procedure, shortened: as §3
# Sequence of Delta-type opioid receptor (Mus musculus, UniProt P32300) (P32300 whole entry): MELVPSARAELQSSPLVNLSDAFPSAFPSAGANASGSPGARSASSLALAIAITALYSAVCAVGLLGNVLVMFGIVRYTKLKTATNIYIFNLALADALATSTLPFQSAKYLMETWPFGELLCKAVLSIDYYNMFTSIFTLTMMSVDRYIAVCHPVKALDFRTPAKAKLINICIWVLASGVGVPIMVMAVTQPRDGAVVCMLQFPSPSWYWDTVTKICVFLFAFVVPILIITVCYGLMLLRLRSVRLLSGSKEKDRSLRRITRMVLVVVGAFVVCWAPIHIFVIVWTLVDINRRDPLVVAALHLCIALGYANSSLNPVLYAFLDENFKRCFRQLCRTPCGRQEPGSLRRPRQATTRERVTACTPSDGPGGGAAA
# Mu-type opioid receptor [9] = target: Mu-type opioid receptor (Rattus norvegicus, UniProt P33535); test: Displacement of [3H]DAMGO from mu opioid receptor in rat brain membranes after 2 hrs; assay type: cell membranes
# Sequence of Mu-type opioid receptor (Rattus norvegicus, UniProt P33535) (P33535 whole entry): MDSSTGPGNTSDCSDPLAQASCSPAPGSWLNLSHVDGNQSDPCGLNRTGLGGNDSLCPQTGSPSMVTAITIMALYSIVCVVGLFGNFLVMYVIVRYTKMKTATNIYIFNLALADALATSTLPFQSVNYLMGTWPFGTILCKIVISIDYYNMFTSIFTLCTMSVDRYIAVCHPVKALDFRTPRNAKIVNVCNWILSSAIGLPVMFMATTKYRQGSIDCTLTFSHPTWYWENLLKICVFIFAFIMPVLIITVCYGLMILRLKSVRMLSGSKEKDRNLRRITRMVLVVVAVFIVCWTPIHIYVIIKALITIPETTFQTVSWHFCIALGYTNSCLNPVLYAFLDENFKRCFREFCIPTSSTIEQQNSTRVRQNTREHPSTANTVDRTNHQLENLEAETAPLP
# [10] = target: Delta-type opioid receptor (Rattus norvegicus, UniProt P33533); test: Displacement of [3H]DSLET from delta opioid receptor in rat brain membranes after 2 hrs; assay type: cell membranes
# Sequence of Delta-type opioid receptor (Rattus norvegicus, UniProt P33533) (P33533 whole entry): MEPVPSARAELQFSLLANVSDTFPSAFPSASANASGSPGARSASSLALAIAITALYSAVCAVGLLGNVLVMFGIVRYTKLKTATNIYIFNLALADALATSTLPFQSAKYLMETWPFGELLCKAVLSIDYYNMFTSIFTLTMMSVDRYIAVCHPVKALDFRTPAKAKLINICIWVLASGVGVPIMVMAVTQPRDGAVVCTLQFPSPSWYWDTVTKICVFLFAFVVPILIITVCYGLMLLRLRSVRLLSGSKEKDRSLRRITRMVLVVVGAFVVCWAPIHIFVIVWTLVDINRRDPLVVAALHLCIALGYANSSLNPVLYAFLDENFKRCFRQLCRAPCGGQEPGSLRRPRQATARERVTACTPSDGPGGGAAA
# Serum = test: Biodistribution in ICR-CD1 mouse serum at 30000 cpm/uL, iv after 15 mins; assay type: ADME, organism-based; settings: in vivo, 0.25 h
# Procedure, shortened: (§5)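 After intravenous 125I-peptide, kidneys, liver and other organs collected immediately after brain dissection, weighed and gamma-counted. Serum obtained by centrifugation at 10 000 × g for 15 min. Results expressed as % of injected dose per g tissue, normalized to body weight.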
# Brain [11] = test: Blood brain barrier transport in ICR-CD1 mouse brain assessed as unidirectional initial influx rate at 30000 cpm/uL, iv; assay type: ADME, organism-based; settings: in vivo
# Brain [12] = test: Blood brain barrier transport in ICR-CD1 mouse brain assessed as brain efflux rate coefficient at 30000 cpm/uL, iv; assay type: ADME, organism-based; settings: in vivo
# [13] = Metabolic stability in mouse brain assessed as compound recovery after 2 hrs; assay type: ADME, tissue-based; settings: read-out: Stability
# Procedure, shortened: (§6)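 100 µg unlabelled peptide in Krebs-Henseleit buffer pH 7.4 incubated at 37 °C with shaking, in 250 µl mouse plasma or brain homogenate (150 µg protein). Aliquots quenched with TFA, heated 5 min at 95 °C, then centrifuged. Supernatants analysed by UPLC or HPLC (210 nm); recovery measured after 2 h.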
# [14] = Metabolic stability in mouse plasma assessed as compound recovery after 2 hrs; assay type: ADME, cell-free; settings: read-out: Stability; procedure, shortened: as §6
# Liver = test: Biodistribution in ICR-CD1 mouse liver at 30000 cpm/uL, iv; assay type: ADME, organism-based; settings: in vivo; procedure, shortened: as §5
# Mus musculus [15] = test: Antinociceptive activity in sc dosed CD1 mouse assessed as thermal-stimulus induced tail flick latency after 2 hrs; assay type: functional; procedure, shortened: as §1
# Mus musculus [16] = test: Antinociceptive activity in CD1 mouse assessed as thermal-stimulus induced tail flick latency at 1 umol/kg, ip after 60 mins; assay type: functional, organism-based
# Kidney = test: Biodistribution in ICR-CD1 mouse kidney at 30000 cpm/uL, iv; assay type: ADME, organism-based; settings: in vivo; procedure, shortened: as §5
# [17] = Half life in sheep blood; assay type: ADME, cell-free, Ovis aries, Plasma
# [18] = target: Mu-type opioid receptor (Cavia porcellus) (UniProt P97266); test: as §2; assay type: functional, tissue-based; procedure, shortened: as §3
# Sequence of Mu-type opioid receptor (Cavia porcellus) (P97266 whole entry): as the sequence (P97266 whole entry) above
# Mus musculus [19] = test: Antinociceptive activity in sc dosed CD1 mouse assessed as thermal-stimulus induced tail flick latency after 2 to 3 hrs; assay type: functional, organism-based; procedure, shortened: as §1
# Mus musculus [20] = test: Antinociceptive activity in CD1 mouse assessed as thermal-stimulus induced tail flick latency at 1 umol/kg, ip after 45 to 60 mins; assay type: functional, organism-based
# Mus musculus [21] = test: Antinociceptive activity in sc dosed CD1 mouse assessed as thermal-stimulus induced tail flick latency after 30 mins; settings: 0.5 h
# Mus musculus [22] = test: Antinociceptive activity in sc dosed CD1 mouse assessed as thermal-stimulus induced tail flick latency; assay type: functional; procedure, shortened: as §1
# [23] = target: Delta-type opioid receptor (Mus musculus) (UniProt P32300); test: as §4; assay type: functional, tissue-based; procedure, shortened: as §3
# Sequence of Delta-type opioid receptor (Mus musculus) (P32300 whole entry): as the sequence (P32300 whole entry) above
# Mus musculus [24] = test: Antinociceptive activity in CD1 mouse assessed as thermal-stimulus induced tail flick latency at 1 umol/kg, ip after 45 mins; assay type: functional, organism-based
Structure (SMILES),Activity (Mus musculus [2]) [%.min],Activity (Mus musculus [5]),IC50 (Mu-type opioid receptor [6]) [nM],Ki [7] [nM],IC50 [8] [nM],Ki (Mu-type opioid receptor [9]) [nM],Ki [10] [nM],Drug uptake (Serum),Kin (Brain [11]) [µL/g/min],Activity (Brain [12]) [min⁻¹],remaining at 2 h [13] [%],remaining at 2 h [14] [%],also measured
Cc1cc(O)cc(C)c1C[C@H](N)C(=O)N[C@H](CCCNC(=N)N)C(=O)N[C@H]1Cc2ccccc2CN(CC(N)=O)C1=O,253,Active,,,,,,,,,,,Activity (Mus musculus [1]): Dose-dependent effect; ED50 (Mus musculus [3]): 0.47 µmol/kg; Ratio (Mus musculus [4]): 14
C[C@@H](NC(=O)[C@@H](N)Cc1ccc(O)cc1)C(=O)N[C@@H](Cc1ccccc1)C(=O)NCC(=O)N[C@@H](Cc1ccc(O)cc1)C(=O)N1CCC[C@H]1C(=O)N[C@@H](CO)C(N)=O [DERMORPHIN],46,,,,,,,,,,,,
CCCC[C@H](NC(=O)[C@H](Cc1ccccc1)NC(=O)[C@@H](CCCN=C(N)N)NC(=O)[C@@H](N)Cc1c(C)cc(O)cc1C)C(N)=O (H-[Dmt][dR]F[Nle]-NH2),,,2.2,16.2,6.2,0.23,15.2,Active,8.48,-0.039,104,90.2,Drug uptake (Liver): Active
Cc1cc(O)cc(C)c1C[C@H](N)C(=O)N[C@H](CCCNC(=N)N)C(=O)N[C@@H](Cc1ccccc1)C(=O)N[C@@H](CCCCN)C(N)=O,750,Active,,,,,,Active,9.44,0.058,103,94.7,Activity (Mus musculus [1]): Dose-dependent effect; ED50 (Mus musculus [15]): 0.15 µmol/kg; Activity (Mus musculus [16]): Active; Drug uptake (Kidney): Active; half-life [17]: 1.8 h
CCCC[C@@H](C(N)=O)N1Cc2ccccc2C[C@H](NC(=O)[C@@H](CCCNC(N)=O)NC(=O)[C@@H](N)Cc2c(C)cc(O)cc2C)C1=O,,,,11.1,1.16,0.93,3.18,,,,,,IC35 [18]: 0.78 nM
Cc1cc(O)cc(C)c1C[C@H](N)C(=O)N[C@H](CCCNC(N)=O)C(=O)N[C@H]1Cc2ccccc2CN([C@@H](CCCCN)C(N)=O)C1=O,,,49,,1000,2.62,56.9,,,,,,
Cc1cc(O)cc(C)c1C[C@H](N)C(=O)N[C@H](CCCNC(N)=O)C(=O)N[C@@H](Cc1ccccc1)C(=O)N(C)[C@@H](CCCCN)C(N)=O,1412,Active,1.01,11.5,4.4,0.94,39.2,Active,11.35,0.01,95,104,Activity (Mus musculus [19]): Active; Activity (Mus musculus [20]): Active; ED50 (Mus musculus [3]): 0.16 µmol/kg; Ratio (Mus musculus [4]): 41
CCCC[C@@H](C(N)=O)N(C)C(=O)[C@H](Cc1ccccc1)NC(=O)[C@@H](CCCNC(N)=O)NC(=O)[C@@H](N)Cc1c(C)cc(O)cc1C (H-[Dmt][dCit]F[NMeNle]-NH2),,,0.65,> 10,1.5,2.92,5.03,,,,,,
CCCC[C@H](NC(=O)[C@H](Cc1ccccc1)NC(=O)[C@@H](CCCNC(N)=O)NC(=O)[C@@H](N)Cc1c(C)cc(O)cc1C)C(N)=O (H-[Dmt][dCit]F[Nle]-NH2),,,0.89,98.5,4.7,0.79,3.98,,,,,,
CN1CC[C@]23c4c5ccc(O)c4O[C@H]2[C@@H](O)C=C[C@H]3[C@H]1C5 [MORPHINE],66,,,,,,,,,,,,ED50 (Mus musculus [21]): 6.6 µmol/kg
CCCC[C@H](NC(=O)[C@H](Cc1ccccc1)NC(=O)[C@@H](CCCNC(=N)N)NC(=O)[C@@H](N)Cc1c(C)cc(O)cc1C)C(N)=O (H-[Dmt][dR]F[Nle]-NH2),65,Active,,,,,,,,,,,ED50 (Mus musculus [22]): > 6 µmol/kg; Activity (Mus musculus [16]): Active
Cc1cc(O)cc(C)c1C[C@H](N)C(=O)N[C@H](CCCN=C(N)N)C(=O)N[C@H]1Cc2ccccc2CN(CC(N)=O)C1=O,,,,,,,,Active,14.89,0.096,99.6,107,Drug uptake (Kidney): Active
CCCC[C@@H](C(N)=O)N(C)C(=O)[C@H](Cc1ccccc1)NC(=O)[C@@H](CCCN=C(N)N)NC(=O)[C@@H](N)Cc1c(C)cc(O)cc1C,,,4.35,14.4,1.5,0.26,16,,,,,,
Cc1cc(O)cc(C)c1C[C@H](N)C(=O)N[C@H](CCCNC(=N)N)C(=O)N[C@H]1Cc2ccccc2CN([C@@H](CCCCN)C(N)=O)C1=O,,,76,,,0.61,38.6,,,,,,IC25 [23]: 64 nM
Cc1cc(O)cc(C)c1C[C@H](N)C(=O)N[C@H](CCCNC(N)=O)C(=O)N[C@@H](Cc1ccccc1)C(=O)N[C@@H](CCCCN)C(N)=O,521,Active,0.31,20.9,1.4,0.57,50,Active,14.91,0.027,96.2,98.3,Activity (Mus musculus [19]): Active; Activity (Mus musculus [24]): Active; ED50 (Mus musculus [3]): 0.23 µmol/kg; Activity (Mus musculus [16]): Active; Ratio (Mus musculus [4]): 29; Drug uptake (Kidney): Active; Drug uptake (Liver): Active
CCCC[C@@H](C(N)=O)N1Cc2ccccc2C[C@H](NC(=O)[C@@H](CCCN=C(N)N)NC(=O)[C@@H](N)Cc2c(C)cc(O)cc2C)C1=O,,,1.45,1.12,3.1,0.43,7.46,,,,,,
Cc1cc(O)cc(C)c1C[C@H](N)C(=O)N[C@H](CCCNC(=N)N)C(=O)N[C@@H](Cc1ccccc1)C(=O)N(C)[C@@H](CCCCN)C(N)=O,,Active,8.3,56.1,7,0.26,309,Active,18.11,0.028,94,112,Activity (Mus musculus [20]): Active; Activity (Mus musculus [1]): Dose-dependent effect; ED50 (Mus musculus [15]): 0.13 µmol/kg
